Measured values reported in ChEMBL document CHEMBL1124158, “Importance of the N-terminal domain of the type II angiotensin antagonist sarmesin for receptor blockade” (J Med Chem, 1988).

Key:
Rattus norvegicus [1] = species: Rattus norvegicus; assay: Agonistic activity determined by matching the response with an equivalent response to ANG II (human)-evaluated in rat uterus bioassay; assay type: functional
Procedure, shortened: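 Uterine horns (defatted) from diethylstilbestrol-primed virgin Sprague-Dawley rats (150-250 g), halved, held under 1 g tension in a 3-mL bath: 150 mM NaCl, 5.6 mM KCl, 0.18 mM NaHCO₃, 1.4 mM glucose, pH 7.0, oxygen-gassed. Isotonic contractions recorded. Agonist activity expressed relative to an equivalent contraction produced by human ANG II.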

Rattus norvegicus [2] = species: Rattus norvegicus; assay: Negative logarithm of the concentration of compound required to reduce the response of EC50 dose of ANG II to the response to half the EC50 dose; assay type: functional, organism-based; conditions: read-out: pA2 (converted)
Procedure, shortened: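 Rat isolated uterus: defatted horns from diethylstilbestrol-primed virgin Sprague-Dawley rats (150-250 g), halved, 1 g tension, 3-mL bath of 150 mM NaCl, 5.6 mM KCl, 0.18 mM NaHCO₃, 1.4 mM glucose, pH 7.0, oxygenated. Isotonic contractions to human ANG II. pA2 = −log antagonist concentration lowering the EC50-dose response to that of half the EC50 dose.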

CC[C@H](C)[C@H](NC(=O)[C@@H]1CCCN1C(=O)[C@H](Cc1c[nH]cn1)NC(=O)[C@@H](NC(=O)[C@H](Cc1ccc(O)cc1)NC(=O)[C@@H](NC(=O)[C@H](CCCN=C(N)N)NC(=O)CNC)C(C)C)[C@@H](C)CC)C(=O)O
Activity (Rattus norvegicus [1]): <0.01%
Kb (Rattus norvegicus [2]): 7.94 nM
